Reference: ChEMBL document CHEMBL1127013, “Glycosylated derivatives of benzophenone, benzhydrol, and benzhydril as potential venous antithrombotic agents” (1993)

How the values were obtained:
Format in all cases: functional
Rattus norvegicus [1] = assay: Effective dose administered by intravenous route before injection of thrombogenic agent in rat model
Procedure, shortened: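 Intravenous dosing in rats at various times before the factor Xa thrombogenic challenge. Thrombus was isolated from the vein segment, dried 24 h at 55 °C and weighed. ED50 was calculated by linear regression with 95% confidence limits.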

Rattus norvegicus [2] = assay: Antithrombotic activity was determined at 100 mg/kg for nonlethal dose in rat
Procedure, shortened: (§1)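 Rats received 100 mg/kg intraperitoneally in (carboxymethyl)cellulose (5 mL/kg), for substances with a mouse lethal dose above 800 mg/kg. Factor Xa was injected 4 h later to induce venous thrombosis, with body temperature near 37 °C. Clamps were placed 15 min after partial flow was restored. The thrombus was excised, dried 24 h at 55 °C and weighed. The result is % reduction of thrombus weight, with 5–10 rats per lot.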

Rattus norvegicus [3] = assay: Percentage reduction of thrombus formation by weight in rat (intraperitoneal administration); set-up: concentration or dose not given beside the values
Procedure, shortened: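 Rat venous stasis thrombosis model using a factor Xa thrombogenic challenge 4 h after intraperitoneal dosing in carboxymethylcellulose at 5 mL/kg. Dose was 100 mg/kg when the mouse lethal dose exceeded 800 mg/kg, otherwise 1/10 of LD50. Body temperature was kept near 37 °C. Thrombus was excised from the split vein, dried 24 h at 55 °C and weighed. Read-out is % reduction in thrombus weight, with 5–10 rats per lot.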

Rattus norvegicus [4] = assay: Antithrombotic activity at 100 mg/kg for nonlethal dose in rat; procedure, shortened: as §1
Rattus norvegicus [5] = assay: Antithrombotic activity at 100 mg/kg in rat; procedure, shortened: as §1
Rattus norvegicus [6] = assay: Effective dose administered orally (4h before injection of the thrombotic stimulus) with reduced thrombus weight in dose-related manner; conditions: po
Rattus norvegicus [7] = assay: Antithrombotic activity at 1/10 mg/kg in rat
Procedure, shortened: (§2)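 Rat venous thrombosis model with factor Xa as the thrombogenic stimulus, injected 4 h after intraperitoneal dosing in (carboxymethyl)cellulose vehicle (5 mL/kg). Dose was 1/10 of the mouse LD50. Body temperature was kept near 37 °C. The vein was clamped 15 min after partial flow was restored. The thrombus was dried 24 h at 55 °C and weighed. The result is % reduction of thrombus weight, with 5–10 rats per lot.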

Rattus norvegicus [8] = assay: Antithrombotic activity at 1/10 mg/kg for lethal dose in rat; procedure, shortened: as §2

O=C(O)C1OC(OC2C(COS(=O)(=O)O)OC(CO)C(NS(=O)(=O)O)C2O)C(OS(=O)(=O)O)C(O)C1CO (centres undefined)
ED50 (Rattus norvegicus [1]): 0.15 mg/kg

COc1ccc(C(=O)c2ccc(O[C@@H]3OC[C@@H](O)[C@H](O)[C@H]3O)cc2)cc1
LD0 (Rattus norvegicus [2]): >800 mg
Activity (Rattus norvegicus [3]): 44%

O[C@@H]1[C@@H](O)[C@H](Oc2ccc(Cc3ccccc3Cl)cc2)OC[C@H]1O
LD0 (Rattus norvegicus [2]): >800 mg
Activity (Rattus norvegicus [3]): 0%

Cc1cc(C(=O)c2ccccc2C)ccc1O[C@@H]1OC[C@@H](O)[C@H](O)[C@H]1O
Activity (Rattus norvegicus [3]): 62%

Cc1ccc(O[C@@H]2OC[C@@H](O)[C@H](O)[C@H]2O)c(C(=O)c2ccccc2C)c1
LD0 (Rattus norvegicus [2]): >800 mg
Activity (Rattus norvegicus [3]): 0%

O=[N+]([O-])c1cccc(Cc2ccc(O[C@@H]3OC[C@@H](O)[C@H](O)[C@H]3O)cc2)c1
LD0 (Rattus norvegicus [2]): >800 mg
Activity (Rattus norvegicus [3]): 32%

O=C(c1ccc(Cl)cc1)c1cccc(O[C@@H]2OC[C@@H](O)[C@H](O)[C@H]2O)c1
LD50 (Rattus norvegicus [4]): 220 mg
Activity (Rattus norvegicus [3]): 0%

O=C(c1ccc(O[C@@H]2OC[C@@H](O)[C@H](O)[C@H]2O)cc1)c1cccc([N+](=O)[O-])c1
LD0 (Rattus norvegicus [2]): >800 mg
Activity (Rattus norvegicus [3]): 39%

O=C(c1ccccc1)c1ccc(O[C@@H]2O[C@H](CO)[C@@H](O)[C@H](O)[C@H]2O)cc1
LD0 (Rattus norvegicus [2]): >800 mg
Activity (Rattus norvegicus [3]): 25%

O=[N+]([O-])c1cccc(C(O)c2ccc(O[C@@H]3OC[C@@H](O)[C@H](O)[C@H]3O)cc2)c1 (some centres undefined)
LD50 (Rattus norvegicus [5]): 600 mg
Activity (Rattus norvegicus [3]): 63%

O[C@@H]1[C@@H](O)[C@H](Oc2ccc(Cc3ccccc3)cc2)OC[C@H]1O
LD0 (Rattus norvegicus [2]): >800 mg
Activity (Rattus norvegicus [3]): 12%

O=[N+]([O-])c1ccc(Cc2ccc(O[C@@H]3OC[C@@H](O)[C@H](O)[C@H]3O)cc2)cc1
LD50 (Rattus norvegicus [5]): 650 mg
ED50 (Rattus norvegicus [6]): 24 mg/kg
Activity (Rattus norvegicus [3]): 80%

O=C(c1ccc([N+](=O)[O-])cc1)c1cccc(O[C@@H]2OC[C@@H](O)[C@H](O)[C@H]2O)c1
LD0 (Rattus norvegicus [2]): >800 mg
Activity (Rattus norvegicus [3]): 61%

O=C(c1ccc(O[C@@H]2OC[C@@H](O)[C@H](O)[C@H]2O)cc1)c1ccc([N+](=O)[O-])cc1
LD0 (Rattus norvegicus [2]): >800 mg
Activity (Rattus norvegicus [3]): 0%

OC(c1ccc(Cl)cc1)c1ccc(O[C@@H]2OC[C@@H](O)[C@H](O)[C@H]2O)cc1 (some centres undefined)
LD0 (Rattus norvegicus [2]): >800 mg
Activity (Rattus norvegicus [3]): 39%

O=C(c1ccc(O[C@@H]2OC[C@@H](O)[C@H](O)[C@H]2O)cc1)c1ccccc1Cl
LD0 (Rattus norvegicus [2]): >800 mg
Activity (Rattus norvegicus [3]): 76%

COc1ccc(Cc2ccc(O[C@@H]3OC[C@@H](O)[C@H](O)[C@H]3O)cc2)cc1
LD0 (Rattus norvegicus [2]): >800 mg
Activity (Rattus norvegicus [3]): 43%

Cc1cc(C(O)c2ccccc2C)ccc1O[C@@H]1OC[C@@H](O)[C@H](O)[C@H]1O (some centres undefined)
LD50 (Rattus norvegicus [5]): 450 mg
Activity (Rattus norvegicus [3]): 14%

Cc1ccccc1C(=O)c1cccc(O[C@@H]2OC[C@@H](O)[C@H](O)[C@H]2O)c1
LD0 (Rattus norvegicus [2]): >800 mg
Activity (Rattus norvegicus [3]): 0%

O=C(c1ccc(Cl)cc1)c1ccc(O[C@@H]2O[C@H](CO)[C@H](O)[C@H](O)[C@H]2O)cc1
LD0 (Rattus norvegicus [2]): >800 mg
Activity (Rattus norvegicus [3]): 0%

O=[N+]([O-])c1ccc(C(O)c2ccc(O[C@@H]3OC[C@@H](O)[C@H](O)[C@H]3O)cc2)cc1 (some centres undefined)
LD0 (Rattus norvegicus [2]): >800 mg
ED50 (Rattus norvegicus [1]): 17.8 mg/kg
ED50 (Rattus norvegicus [6]): 48 mg/kg
Activity (Rattus norvegicus [3]): 80%

O[C@@H]1[C@@H](O)[C@H](Oc2ccc(Cc3ccc(Cl)cc3)cc2)OC[C@H]1O
LD0 (Rattus norvegicus [2]): >800 mg
Activity (Rattus norvegicus [3]): 22%

O=C(c1ccc(O[C@@H]2O[C@H](CO)[C@H](O)[C@H](O)[C@H]2O)cc1)c1ccc([N+](=O)[O-])cc1
LD0 (Rattus norvegicus [2]): >800 mg
Activity (Rattus norvegicus [3]): 0%

O=C(c1ccc(O[C@@H]2OC[C@@H](O)[C@H](O)[C@H]2O)cc1)c1ccc(C(F)(F)F)cc1
LD0 (Rattus norvegicus [2]): >800 mg
Activity (Rattus norvegicus [3]): 0%

O[C@@H]1[C@@H](O)[C@H](Oc2cccc(Cc3ccc(Cl)cc3)c2)OC[C@H]1O
LD50 (Rattus norvegicus [5]): 500 mg
Activity (Rattus norvegicus [3]): 46%

O[C@@H]1[C@@H](O)[C@H](Oc2ccc(Cc3ccc(Cl)cc3Cl)cc2)OC[C@H]1O
LD50 (Rattus norvegicus [5]): 640 mg
Activity (Rattus norvegicus [3]): 25%

O[C@@H]1[C@@H](O)[C@H](Oc2cccc(Cc3ccccc3)c2)OC[C@H]1O
LD50 (Rattus norvegicus [5]): 200 mg
Activity (Rattus norvegicus [3]): 39%

O=C(c1ccc(Cl)cc1)c1ccc(O[C@@H]2OC[C@@H](O)[C@H](O)[C@H]2O)cc1
LD0 (Rattus norvegicus [2]): >800 mg
Activity (Rattus norvegicus [3]): 37%

O=C(c1ccc(O[C@@H]2O[C@H](CO)[C@@H](O)[C@H](O)[C@@H]2O)cc1)c1ccc([N+](=O)[O-])cc1
LD0 (Rattus norvegicus [2]): >800 mg
Activity (Rattus norvegicus [3]): 0%

OC(c1ccc(O[C@@H]2OC[C@@H](O)[C@H](O)[C@H]2O)cc1)c1ccc(Cl)cc1Cl (some centres undefined)
LD50 (Rattus norvegicus [5]): 350 mg
Activity (Rattus norvegicus [3]): 37%

O=C(c1ccccc1)c1cccc(O[C@@H]2OC[C@@H](O)[C@H](O)[C@H]2O)c1
LD0 (Rattus norvegicus [2]): >800 mg
Activity (Rattus norvegicus [3]): 60%

O=C(c1ccc(OC2O[C@H](CO)[C@@H](O[C@@H]3O[C@H](CO)[C@H](O)[C@H](O)[C@H]3O)[C@H](O)[C@H]2O)cc1)c1ccc([N+](=O)[O-])cc1 (some centres undefined)
LD0 (Rattus norvegicus [2]): >800 mg
Activity (Rattus norvegicus [3]): 0%

OC(c1ccccc1)c1ccc(O[C@@H]2OC[C@@H](O)[C@H](O)[C@H]2O)cc1 (some centres undefined)
LD0 (Rattus norvegicus [2]): >800 mg
Activity (Rattus norvegicus [3]): 37%

O=C(c1ccc(O[C@H]2O[C@H](CO)[C@@H](O)[C@H](O)[C@@H]2O)cc1)c1ccc([N+](=O)[O-])cc1
LD0 (Rattus norvegicus [2]): >800 mg
Activity (Rattus norvegicus [3]): 0%

O=C(c1ccccc1)c1ccc(O[C@@H]2OC[C@@H](O)[C@H](O)[C@H]2O)cc1
LD50 (Rattus norvegicus [7]): 750 mg
Activity (Rattus norvegicus [3]): 77%

O=C(c1ccc(O[C@@H]2O[C@H](CO)[C@@H](O)[C@H](O)[C@H]2O)cc1)c1ccc([N+](=O)[O-])cc1
LD0 (Rattus norvegicus [2]): >800 mg
Activity (Rattus norvegicus [3]): 0%

OC(c1ccc(O[C@@H]2OC[C@@H](O)[C@H](O)[C@H]2O)cc1)c1ccccc1Cl (some centres undefined)
LD0 (Rattus norvegicus [2]): >800 mg
Activity (Rattus norvegicus [3]): 51%

C[C@@H]1O[C@H](Oc2ccc(C(=O)c3ccc([N+](=O)[O-])cc3)cc2)[C@H](O)[C@H](O)[C@H]1O
LD0 (Rattus norvegicus [2]): >800 mg
Activity (Rattus norvegicus [3]): 0%

Cc1ccc(C(=O)c2cccc(O[C@@H]3OC[C@@H](O)[C@H](O)[C@H]3O)c2)cc1
LD0 (Rattus norvegicus [2]): >800 mg
Activity (Rattus norvegicus [3]): 0%

N#Cc1ccc(C(=O)c2ccc(O[C@@H]3OC[C@@H](O)[C@H](O)[C@H]3O)cc2)cc1
Activity (Rattus norvegicus [3]): 0%

O=C(c1ccc(O[C@H]2OC[C@@H](O)[C@H](O)[C@H]2O)cc1)c1ccc([N+](=O)[O-])cc1
LD50 (Rattus norvegicus [8]): 600 mg
Activity (Rattus norvegicus [3]): 38%

OC(c1ccccc1)c1cccc(O[C@@H]2OC[C@@H](O)[C@H](O)[C@H]2O)c1 (some centres undefined)
LD0 (Rattus norvegicus [2]): >800
Activity (Rattus norvegicus [3]): 19%

OC(c1ccc(Cl)cc1)c1cccc(O[C@@H]2OC[C@@H](O)[C@H](O)[C@H]2O)c1 (some centres undefined)
LD0 (Rattus norvegicus [2]): >800 mg
Activity (Rattus norvegicus [3]): 0%

O=C(c1ccc(O[C@@H]2O[C@H](CO)[C@H](O[C@@H]3O[C@H](CO)[C@@H](O)[C@H](O)[C@H]3O)[C@H](O)[C@H]2O)cc1)c1ccc([N+](=O)[O-])cc1
LD0 (Rattus norvegicus [2]): >800 mg
Activity (Rattus norvegicus [3]): 17%

O=C(c1ccc(Cl)cc1)c1ccc(O[C@@H]2O[C@H](CO)[C@@H](O)[C@H](O)[C@H]2O)cc1
LD0 (Rattus norvegicus [2]): >800 mg
Activity (Rattus norvegicus [3]): 0%

Cc1ccc(C(=O)c2ccc(O[C@@H]3OC[C@@H](O)[C@H](O)[C@H]3O)cc2)cc1
LD0 (Rattus norvegicus [2]): >800 mg
Activity (Rattus norvegicus [3]): 0%

O=C(c1ccc(O[C@@H]2OC[C@@H](O)[C@H](O)[C@H]2O)cc1)c1ccc(Cl)cc1Cl
LD0 (Rattus norvegicus [2]): >800 mg
Activity (Rattus norvegicus [3]): 18%
